In general, IC50 refers to the concentration that inhibits the measured activity by half.

Active and inactive are the calls of the source. No cut-off for these calls is given here. A value given as a limit tells only on which side of the number the result lay.

The target of data set [1] is T1, C3a anaphylatoxin chemotactic receptor (Homo sapiens, UniProt Q16581).
T1 sequence (Q16581 whole entry): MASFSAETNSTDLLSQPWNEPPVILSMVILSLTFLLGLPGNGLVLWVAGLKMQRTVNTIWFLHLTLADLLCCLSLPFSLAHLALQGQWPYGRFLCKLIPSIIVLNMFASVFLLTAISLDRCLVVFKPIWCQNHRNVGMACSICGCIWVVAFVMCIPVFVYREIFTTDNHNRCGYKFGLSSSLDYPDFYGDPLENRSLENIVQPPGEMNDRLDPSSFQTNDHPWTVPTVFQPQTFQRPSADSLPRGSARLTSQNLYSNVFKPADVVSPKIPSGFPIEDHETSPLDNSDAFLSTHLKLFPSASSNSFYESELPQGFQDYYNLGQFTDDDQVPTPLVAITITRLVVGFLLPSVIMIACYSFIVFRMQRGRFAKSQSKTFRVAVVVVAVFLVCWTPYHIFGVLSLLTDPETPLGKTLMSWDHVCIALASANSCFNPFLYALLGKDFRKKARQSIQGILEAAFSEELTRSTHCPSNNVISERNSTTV
In words: Antagonist activity at C3a receptor in human MDM cells assessed as inhibition of C3a-induced intracellular calcium release preincubated for 30 mins followed by C3a addition and measured at 1 sec interval for => 200 secs by Fluo-3 AM dye-based FLIPR assay. In kind it is functional, cell-based. Conditions: read-out: IC50. In a few lines:
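Macrophages were derived from CD14⁺ monocytes (M-CSF, 7 days) and dye-loaded with 4 μM Fluo-3 AM for 1 h at 37 °C in HBSS/probenecid/HEPES, pH 7.4. Antagonist was preincubated for 30 min at 37 °C before addition of synthetic full-length human C3a (100 nM). FLIPR fluorescence was read at ex 495/em 520 nm. Percent response was plotted against log concentration; n ≥ 3.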
On the technique in general: Calcium assays in cells follow changes in intracellular calcium, usually with a dye or a luminescent sensor.

Data set [2] has as its target T1, C3a anaphylatoxin chemotactic receptor. In words: Agonist activity at C3a receptor in human MDM cells assessed as induction of intracellular calcium release measured at 1 sec interval for => 200 secs by Fluo-3 AM dye-based FLIPR assay. The data set is classed as cell-based. In a few lines:
(§1)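 HMDMs were differentiated from CD14⁺ monocytes with M-CSF (100 ng/mL) for 7 days and seeded overnight at 5 × 10⁴ cells/well. Cells were loaded with 4 μM Fluo-3 AM for 1 h at 37 °C, then placed in HBSS with 2.5 mM probenecid and 20 mM HEPES, pH 7.4. Agonist was added on FLIPR and read at ex 495/em 520 nm. EC50 is relative to the maximum from 1 μM C3a; n ≥ 3.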

Data set [3] can be described thus: Stability of the compound in rat liver microsomes at 1 uM preincubated for 5 mins followed by NADPH addition and measured after 1 hr by LC-MS/MS analysis. In kind it is ADME, Microsome. A digest of the protocol:
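Compound at 1 μM in 100 mM phosphate buffer, pH 7.4 (0.1% DMSO), was incubated with rat liver microsomes […] at 37 °C before further NADPH was added. Aliquots taken at 0, 5, 15, 30 and 60 min were quenched in MeCN/H₂O (9:1), centrifuged and analysed by LC-MS/MS. Microsomal activity was confirmed in parallel with SLIGRL-NH₂; n = 3.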
Background: Liver microsomes are vesicles of endoplasmic reticulum, rich in cytochrome P450 enzymes.

Data set [4] deals with T1, C3a anaphylatoxin chemotactic receptor. In words: Partial agonist activity at C3a receptor in human MDM cells assessed as induction of intracellular calcium release at higher concentration measured at 1 sec interval for => 200 secs by Fluo-3 AM dye-based FLIPR assay relative to control. The data set is classed as cell-based. A digest of the protocol:
as §1

Data set [5] has as its target T2, C5a anaphylatoxin chemotactic receptor 1 (Homo sapiens) (UniProt P21730).
T2 sequence (whole entry): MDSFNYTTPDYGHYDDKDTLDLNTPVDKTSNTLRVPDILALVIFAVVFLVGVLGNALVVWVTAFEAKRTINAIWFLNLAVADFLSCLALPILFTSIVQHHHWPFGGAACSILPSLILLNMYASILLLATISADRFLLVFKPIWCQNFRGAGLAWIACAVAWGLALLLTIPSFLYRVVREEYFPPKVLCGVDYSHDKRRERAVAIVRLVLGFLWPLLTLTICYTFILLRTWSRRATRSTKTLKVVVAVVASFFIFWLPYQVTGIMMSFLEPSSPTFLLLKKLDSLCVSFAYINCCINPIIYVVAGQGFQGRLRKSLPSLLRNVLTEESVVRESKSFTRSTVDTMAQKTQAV
The experiment in a line: Antagonist activity at C5a receptor in human MDM cells assessed as inhibition of C5a-induced intracellular calcium release preincubated for 30 mins followed by C5a addition and measured at 1 sec interval for => 200 secs by Fluo-3 AM dye-based FLIPR assay. In kind it is functional, cell-based. In a few lines: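 HMDMs from CD14+ monocytes after 7 days in M-CSF; 5 × 10⁴ cells/well seeded overnight. Cells loaded 1 h at 37 °C with 4 μM Fluo-3 AM, then washed into HBSS with 2.5 mM probenecid and 20 mM HEPES, pH 7.4. Antagonist preincubated 30 min at 37 °C before C5a. Fluorescence (ex 495/em 520 nm) read every 1 s for ≥200 s.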

The target of data set [6] is T3, C3a anaphylatoxin chemotactic receptor (Homo sapiens) (UniProt Q16581).
T3 sequence (whole entry): T1 sequence (Q16581 whole entry)
The experiment in a line: Displacement of Eu-DTPA-C3a from Galpha16-coupled C3a receptor (unknown origin) expressed in HEK293 cells measured after 60 mins by time-resolved fluorescence assay. In kind it is cell-based.

Turning to `CCC(c1ccccc1)c1ccc(C(=O)N[C@@H](CCCNC(=N)N)C(=O)O)s1` (mixture of isomers), the IC50 in data set [1] came out at 2.3 µM. Further, the EC50 in data set [2] (read-out: EC50) and in data set [2] (read-out: pEC50 (converted)) was > 100 µM each time.

Turning to `Cc1cc(C(=O)N[C@@H](CCCNC(=N)N)C(=O)O)sc1C(c1ccccc1)c1ccccc1`, the IC50 in data set [1] amounted to 0.14 µM. In addition, the EC50 in data set [2] (read-out: EC50) and in data set [2] (read-out: pEC50 (converted)) was > 100 µM each time.

Take `Cc1cc(C(c2ccc(O)cc2)c2ccc(O)cc2)sc1C(=O)N[C@@H](CCCNC(=N)N)C(=O)O`: the IC50 in data set [1] was 0.79 µM. In data set [3], the Stability entry is listed as “Stable”. For the same compound, the EC50 in data set [2] (read-out: EC50) and in data set [2] (read-out: pEC50 (converted)) was > 100 µM throughout.

On to `N=C(N)NCCC[C@H](NC(=O)c1sc(C(c2ccccc2)c2ccccc2)cc1Br)C(=O)O`, for which, in data set [1], the IC50 worked out at 0.51 µM. In addition, the Activity in data set [4] lay in the range of 30 to 80%. Besides, in data set [2] (read-out: pEC50 (converted)), the EC50 is 100 µM.

For `N=C(N)NCCC[C@H](NC(=O)c1ccc(C(c2ccc(F)cc2)c2ccc(F)cc2)s1)C(=O)O`, in data set [1], the IC50 came to 0.1 µM. The EC50 in data set [2] (read-out: EC50) and in data set [2] (read-out: pEC50 (converted)) was > 10 µM in each case.

As for `N=C(N)NCCC[C@H](NC(=O)c1ccc(C(c2ccccc2)C2CCCCC2)s1)C(=O)O` (mixture of isomers), in data set [1], the concentration for half-maximal inhibition (IC50) is 0.004 µM. The Activity entry in data set [4] is reported as “<= 30%”. In data set [2] (read-out: EC50), the EC50 is 0.07 µM.

Consider `CC(=O)N[C@@H](Cc1ccccc1)C(=O)N[C@H]1CCCNC(=O)[C@H](CCCN=C(N)N)NC(=O)[C@H](Cc2c[nH]c3ccccc23)NC(=O)[C@@H](CC2CCCCC2)NC(=O)[C@@H]2CCCN2C1=O`, for which the inhibition entry in data set [5] is “Active”.

For the compound `Cc1[nH]c(C(c2ccccc2)c2ccccc2)nc1C(=O)N[C@@H](CCCNC(=N)N)C(=O)O`, the inhibition entry in data set [6] was “Dose-dependent effect”.

Consider `CCC(Cc1ccccc1)c1ccc(C(=O)N[C@@H](CCCNC(=N)N)C(=O)O)s1` (mixture of isomers), for which the IC50 in data set [1] stood at 0.2 µM. Besides, the EC50 in data set [2] (read-out: EC50) and in data set [2] (read-out: pEC50 (converted)) was > 100 µM throughout.

`N=C(N)NCCC[C@H](NC(=O)c1cc(-c2ccccc2)c(C(c2ccccc2)c2ccccc2)s1)C(=O)O`: the 50% inhibitory concentration (IC50) in data set [1] is 0.14 µM. For the same compound, the EC50 in data set [2] (read-out: EC50) and in data set [2] (read-out: pEC50 (converted)) was > 100 µM each time.

`N=C(N)NCCC[C@H](NC(=O)c1ccc(C(c2ccccc2)c2ccccn2)s1)C(=O)O` (mixture of isomers): the half-maximal inhibitory concentration (IC50) in data set [1] was determined as 0.04 µM. Also, the Activity in data set [4] is 30 to 80%. Besides, the EC50 in data set [2] (read-out: EC50) and in data set [2] (read-out: pEC50 (converted)) was > 100 µM in each case.

As for `Cc1cc(C(c2ccc(F)cc2)c2ccc(F)cc2)sc1C(=O)N[C@@H](CCCNC(=N)N)C(=O)O`, in data set [1], the IC50 worked out at 0.035 µM. In addition, the Activity in data set [4] was in the range of 30 to 80%. The EC50 in data set [2] (read-out: EC50) and in data set [2] (read-out: pEC50 (converted)) was > 100 µM in each case.

In the case of `CC(C)=C(c1ccccc1)c1ccc(C(=O)N[C@@H](CCCNC(=N)N)C(=O)O)s1`, in data set [1], the 50% inhibitory concentration (IC50) turned out to be 4.4 µM. For the same compound, the EC50 in data set [2] (read-out: EC50) and in data set [2] (read-out: pEC50 (converted)) was > 100 µM throughout.

`CC(c1ccccc1)c1ccc(C(=O)N[C@@H](CCCNC(=N)N)C(=O)O)s1` (mixture of isomers): the IC50 in data set [1] was > 10 µM. Moreover, the EC50 in data set [2] (read-out: EC50) and in data set [2] (read-out: pEC50 (converted)) was > 100 µM in each case.

Take `N=C(N)NCCC[C@H](NC(=O)c1ccc(C2CCCCCCCCCCC2)s1)C(=O)O`: the IC50 in data set [1] was > 100 µM. For the same compound, the EC50 in data set [2] (read-out: EC50) and in data set [2] (read-out: pEC50 (converted)) was > 100 µM throughout.

For the compound `N=C(N)NCCC[C@H](NC(=O)c1ccc(C(c2cccc(Cl)c2)c2cccc(Cl)c2)s1)C(=O)O`, in data set [1], the IC50 was 0.006 µM. Moreover, in data set [4], the Activity result is “<= 60%”. In addition, the EC50 in data set [2] (read-out: EC50) came out at 0.05 µM.

As to `N=C(N)NCCC[C@H](NC(=O)c1ccc(C(c2ccccc2)c2ccc3ccccc3c2)s1)C(=O)O` (mixture of isomers), the IC50 in data set [1] was found to be 0.09 µM. Further, the EC50 in data set [2] (read-out: EC50) and in data set [2] (read-out: pEC50 (converted)) was > 100 µM in each case.

With `COc1ccc(C(c2ccc(OC)cc2)c2ccc(C(=O)N[C@@H](CCCNC(=N)N)C(=O)O)s2)cc1`, the IC50 in data set [1] amounted to 6.1 µM. The EC50 in data set [2] (read-out: EC50) and in data set [2] (read-out: pEC50 (converted)) was > 100 µM each time.

Consider `N=C(N)NCCC[C@H](NC(=O)c1cnc(C(c2ccccc2)c2ccccc2)s1)C(=O)O`, for which, in data set [1], the IC50 was found to be 0.6 µM. The EC50 in data set [2] (read-out: EC50) and in data set [2] (read-out: pEC50 (converted)) was > 100 µM throughout.

As for `COc1ccc(C(c2ccc(OC)cc2)c2cc(C)c(C(=O)N[C@@H](CCCNC(=N)N)C(=O)O)s2)cc1`, in data set [1], the IC50 came out at 2 µM. The EC50 in data set [2] (read-out: EC50) and in data set [2] (read-out: pEC50 (converted)) was > 100 µM in each case.

`N=C(N)NCCC[C@H](NC(=O)c1ccc(C(Cc2ccccc2)Cc2ccccc2)s1)C(=O)O`: the IC50 in data set [1] is 0.1 µM. The EC50 in data set [2] (read-out: EC50) and in data set [2] (read-out: pEC50 (converted)) was > 100 µM in each case.

For `Cc1cc(C(c2cccc(Cl)c2)c2cccc(Cl)c2)sc1C(=O)N[C@@H](CCCNC(=N)N)C(=O)O`, the IC50 in data set [1] worked out at 0.003 µM. The Activity entry in data set [4] is reported as “<= 80%”. Further, the EC50 in data set [2] (read-out: EC50) was found to be 0.046 µM.

For `N=C(N)NCCC[C@H](NC(=O)c1ccc(Cc2ccccc2)s1)C(=O)O`, the IC50 in data set [1] was > 10 µM. The EC50 in data set [2] (read-out: EC50) and in data set [2] (read-out: pEC50 (converted)) was > 100 µM in each case.

Consider `N=C(N)NCCC[C@H](NC(=O)c1sc(C(c2ccccc2)c2ccccc2)cc1-c1ccccc1)C(=O)O`, for which the IC50 in data set [1] is > 100 µM. The EC50 in data set [2] (read-out: EC50) and in data set [2] (read-out: pEC50 (converted)) was > 100 µM throughout.

For the compound `N=C(N)NCCC[C@H](NC(=O)c1sc(C(c2ccccc2)c2ccccc2)c2c1CCCC2)C(=O)O`, the IC50 in data set [1] stood at 2.4 µM. For the same compound, the EC50 in data set [2] (read-out: EC50) and in data set [2] (read-out: pEC50 (converted)) was > 100 µM in each case.
